Legend:
Assay type in all cases: cell-based
HCT-116 (colon cancer) = assay: MTT cell viability assay, HCT-116; conditions: Homo sapiens; for cytotoxicity at 100 µM: HCT-116, read-out: Cytotoxicity %, HCT-116; for IC50: HCT-116, 48 h, read-out: IC50 values, HCT-116
In short: (§1)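 MTT viability assay on human cell lines: MCF-7, HCT-116, PC3 and normal BJ-1. Test compounds were first screened at 100 μM. IC50 values came from a concentration series of 100 μM down to 12.5 μM.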

MCF-7 (breast cancer) = assay: MTT cell viability assay, MCF-7; conditions: Homo sapiens; for cytotoxicity at 100 µM: MCF7, read-out: Cytotoxicity %, MCF-7; for IC50: MCF7, 48 h, read-out: IC50 values, MCF-7
In short: as §1

PC3 (prostate cancer) = assay: MTT cell viability assay, PC3; conditions: Homo sapiens; for cytotoxicity at 100 µM: read-out: Cytotoxicity %, PC3; for IC50: 48 h, read-out: IC50 values, PC3
In short: as §1

| IC50 (HCT-116 (colon cancer)) | IC50 (MCF-7 (breast cancer)) | IC50 (PC3 (prostate cancer)) | SMILES | cytotoxicity at 100 µM (HCT-116 (colon cancer)) | cytotoxicity at 100 µM (MCF-7 (breast cancer)) | cytotoxicity at 100 µM (PC3 (prostate cancer)) |
| --- | --- | --- | --- | --- | --- | --- |
| – | – | – | CCS(=O)(=O)Oc1ccc(C=NNC(=O)c2nc3ccccc3s2)cc1 [6g, 4-((2-(Benzo[d]thiazole-2-carbonyl)hydrazono)methyl)phenyl ethanesulfonate] | 68.6% | 62.3% | 74.8% |
| 102 ± 2.1 µM | – | – | O=C(NN=Cc1ccc(O)cc1)c1nc2ccccc2s1 [6a, N′-(4-Hydroxybenzylidene)benzo[d]thiazole-2-carbohydrazide] | – | – | – |
| 29.2 ± 1.7 µM | 78.4 ± 4.2 µM | > 200 µM | O=c1[nH]cc(F)c(=O)[nH]1 [5-FU, 5-fluorouracil, reference compound] | – | – | – |
| – | – | – | CCCS(=O)(=O)Oc1ccc(C=NNC(=O)c2nc3ccccc3s2)cc1 [6j, 4-((2-(Benzo[d]thiazole-2-carbonyl)hydrazono)methyl)phenyl propane-1-sulfonate] | 68.5% | – | 62.3% |
| – | – | – | COc1ccc(C=NNC(=O)c2nc3ccccc3s2)cc1OS(C)(=O)=O [6f, 5-((2-(Benzo[d]thiazole-2-carbonyl)hydrazono)methyl)-2-methoxyphenyl methanesulfonate] | 62.8% | – | – |
| – | – | – | CCCS(=O)(=O)Oc1ccc(C=NNC(=O)c2nc3ccccc3s2)cc1OC [6k, 4-((2-(Benzo[d]thiazole-2-carbonyl)hydrazono)methyl)-2-methoxyphenyl propane-1-sulfonate] | 77.2% | 59.6% | 64.6% |
| – | – | – | CS(=O)(=O)Oc1ccc(C=NNC(=O)c2nc3ccccc3s2)cc1 [6d, 4-((2-(Benzo[d]thiazole-2-carbonyl)hydrazono)methyl)phenyl methanesulfonate] | 66.7% | 62.5% | 66.5% |
| 81.4 ± 1.9 µM | – | 90.6 ± 2.7 µM | COc1cc(C=NNC(=O)c2nc3ccccc3s2)ccc1OS(C)(=O)=O [6e, 4-((2-(Benzo[d]thiazole-2-carbonyl)hydrazono)methyl)-2-methoxyphenyl methanesulfonate] | 61.1% | – | 60.8% |
| – | 80.9 ± 3.7 µM | – | COc1ccc(C=NNC(=O)c2nc3ccccc3s2)cc1O [6c, N'-(3-Hydroxy-4-methoxybenzylidene)benzo[d]thiazole-2-carbohydrazide] | – | 58.1% | – |
| – | – | – | CCS(=O)(=O)Oc1ccc(C=NNC(=O)c2nc3ccccc3s2)cc1OC [6h, 4-((2-(Benzo[d]thiazole-2-carbonyl)hydrazono)methyl)-2-methoxyphenyl ethanesulfonate] | 55.2% | – | 63.4% |
